PKA-R2B activ – PKA-R2B complex activation; P22694+P31323; PKA-R2B holoenzyme dissociation, Cy5-IP20 fluorescence polarization; R2B truncated from residue 108, S112A mutant; 0% DMSO only, 100% 113 µM cGMP; activation, % at 11.4 µM; 340,000 compounds, 0.079% hits; AID 504700;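 active = activation above a cutoff set at the mean over all compounds plus 3 SD, cut at about 18% in these data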;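 also: higher means more holoenzyme dissociation and a rise in polarization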
Target sequence (P31323 whole entry, looked up, other chains not shown, the tested form may be a part): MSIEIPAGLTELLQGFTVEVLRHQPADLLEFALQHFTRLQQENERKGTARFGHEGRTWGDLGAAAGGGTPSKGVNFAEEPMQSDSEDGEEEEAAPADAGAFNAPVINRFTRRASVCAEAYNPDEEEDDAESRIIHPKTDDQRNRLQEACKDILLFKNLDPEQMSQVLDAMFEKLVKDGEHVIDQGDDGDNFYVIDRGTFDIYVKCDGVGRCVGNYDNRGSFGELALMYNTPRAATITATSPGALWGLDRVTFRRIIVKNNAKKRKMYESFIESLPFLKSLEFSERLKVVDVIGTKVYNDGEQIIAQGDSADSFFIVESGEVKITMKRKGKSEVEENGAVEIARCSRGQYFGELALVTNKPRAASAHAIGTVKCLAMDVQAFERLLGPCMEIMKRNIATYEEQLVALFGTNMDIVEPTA
CRFR2-BP antag – antagonists of CRF-binding protein/CRF-R2 receptor complex. HEK293 CRF-R2/CRF-BP, CRF-induced calcium fluorescence. inhibition, % at 11.8 µM. 350,000 compounds, 0.59% hits;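 active = inhibition of the ligand-induced calcium signal above about 50% at the single tested concentration, limit read from the data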
S100A4 inh HTS – S100A4-myosin IIA interaction inhibition. AID 652163. 360,000 compounds, 0.14% hits. inhibition, % at 10.7 µM. S100A4/TAMRA-MyoIIA peptide fluorescence polarization. P26447;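 active = mean inhibition of at least 70% across replicates, with every replicate also reaching that level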
Target sequence (P26447 whole entry, looked up): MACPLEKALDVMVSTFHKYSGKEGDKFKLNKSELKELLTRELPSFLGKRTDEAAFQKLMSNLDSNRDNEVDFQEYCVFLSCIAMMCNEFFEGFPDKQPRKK
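incubation = readout 5 min after mixing, signal stable up to 60 min | system = S100A4 monomer protein | buffer or medium = HEPES pH 7.2 with CaCl2, KCl, NaCl, DTT, Triton | benchmarks = neutral control DMSO, positive control TFP | also added = fluorescent myosin IIA peptide, 5 nM | compound dosing = one concentration per compound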
PKA-R1A act – PKA-R1A complex activation; PKA-R1A dissociation, Cy5-IP20 fluorescence polarization; scaled: DMSO 0%, 113 µM cGMP 100%; P00514+P68181; activation, % at 11.4 µM; 340,000 compounds, 0.083% hits;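 active = percent activation above the mean of all tested compounds plus 3 SD, cut at about 19% in these data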;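 also: higher means more PKAc released from R1A so a rise in polarization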
SIRT5 inh – inhibitors of human sirtuin-5 desuccinylase. Purified SirT5, succinyl-peptide AMC, trypsin-coupled fluorescence. inhibition, % at 15 µM. AID 652115. 330,000 compounds, 1.1% hits; in the data active = inhibition above about 15%
* hit, by the source's call; . = no result shown; + = active, no number; ! = a repeat was not active. Only some compounds are listed: those with a hit (about 1.5% of all), similar ones and a draw of the others.

SMILES	PKA-R2B activ	CRFR2-BP antag	S100A4 inh HTS	PKA-R1A act	SIRT5 inh
COCC#Cc1cnc2c(c1)C(=O)N([C@@H](C)CO)C[C@@H](C)[C@@H](CN(C)C(=O)c1ccc(F)cc1)O2	.	.	25.2	.	31.2*
O=C1C=C(N2CCOCC2)c2ccccc2C1=O	-5.2	-9.7	-7.9	-5.8	3.1
CCN(CC)c1ccc(S(=O)(=O)N2CCOCC2)cc1NC(=O)CNCc1ccccc1	-14.5	-1.4	3.0	-3.9	-2.0
O=C(NCc1ccccc1)c1ccc(Cl)cc1	.	85.8*	-42.0	.	-1.0
Cc1ccc(N(C(=O)Cn2nnc(-c3cccs3)n2)C(C(=O)NC2CCCC2)c2ccncc2)cc1 (stereo not drawn)	-0.5	20.6	.	1.0	.
CCN(C(=O)CSc1nc2scc(-c3ccccc3)c2c(=O)n1N)C1CCS(=O)(=O)C1 (stereo not drawn)	3.3	-1.9	17.3	-3.1	19.8*
O=S(=O)(N[C@H]1CC[C@H](CCn2cc(C3CC3)nn2)O[C@H]1CO)c1ccc(Cl)cc1	.	.	-10.1	.	-2.1
O=C(C[C@H]1C[C@@H]2c3cc(NS(=O)(=O)c4ccc(F)cc4)ccc3O[C@@H]2[C@H](CO)O1)NCc1ccccc1F	.	.	-3.6	.	4.7
C[C@@H]1CCCCO[C@H](CN(C)Cc2ccccc2)[C@H](C)CN([C@H](C)CO)C(=O)c2cc(NC(=O)CCC(F)(F)F)ccc2O1	.	.	-1.6	.	19.4*
CC(=O)c1cc(CC(=O)N2CCc3c([nH]c4ccccc34)C2c2ccccn2)cs1 (stereo not drawn)	6.6	-26.8	-24.0	-4.5	-2.0
CCOC(=S)SCc1cn2ccc(C)cc2n1	-11.0	2.7	0.3	-10.6	-4.2
CCCCCC(=O)NNC(=O)c1ccc(F)cc1	-3.1	53.0*	.	-7.1	.
CCN1CCN(S(=O)(=O)c2ccc(Cl)c(C(=O)N(CCc3ccccc3)Cc3ccccc3)c2)CC1	-7.6	-5.2	3.6	-8.9	-2.7
O=C(C[C@H]1CC[C@@H](NC(=O)Cc2ccccn2)[C@@H](CO)O1)NCCc1ccncc1	.	.	-1.1	.	-3.2
CO[C@H]1CN(C)C(=O)c2ccc(NC(C)=O)cc2OC[C@H](C)N(Cc2nccs2)C[C@@H]1C	.	.	-11.1	.	18.4*
Cc1noc(C)c1NC(=O)N(C)C[C@@H]1Oc2ccc(NC(=O)CCN3CCOCC3)cc2C(=O)N([C@@H](C)CO)C[C@H]1C	.	.	3.4	.	0.8
C[C@H]1CCCCO[C@H](CN(C)C(=O)Nc2ccccc2)[C@@H](C)CN([C@@H](C)CO)C(=O)c2cc(NC(=O)Nc3cccc4ccccc34)ccc2O1	.	.	-2.1	.	-2.8
COc1cccc(S(=O)(=O)N(C)C[C@@H]2Oc3ncc(-c4cccc(C(F)(F)F)c4)cc3C(=O)N([C@H](C)CO)C[C@@H]2C)c1	.	.	0.6	.	19.7*
CCS(=O)(=O)NCC[C@@H]1CC[C@@H](NS(=O)(=O)c2cccc(F)c2)[C@H](CO)O1	.	.	14.7	.	-1.8
CS(=O)(=O)Nc1ccc2c(c1)[C@@H]1C[C@@H](CC(=O)NCc3ccccc3)O[C@H](CO)[C@@H]1O2	.	.	-3.6	.	-0.8
CC(C)NC(=O)Nc1ccc2c(c1)C(=O)N([C@@H](C)CO)C[C@@H](C)[C@@H](CN(C)C(=O)NC(C)C)OCCCC[C@@H](C)O2	.	.	9.0	.	3.5
CCOC(=O)C1CCN(S(=O)(=O)c2ccc(C)c(C(=O)NC3CCCCC3)c2)CC1	-4.9	-9.4	2.6	-12.2	-1.8
C[C@@H]1CN([C@H](C)CO)C(=O)c2cc(NS(=O)(=O)c3cn(C)cn3)ccc2O[C@H]1CN(C)CC1CCCCC1	.	.	3.3	.	17.0*
COc1ccccc1CNS(=O)(=O)c1cccs1	2.9	8.1	-2.9	2.7	88.7*
COc1ccc(S(=O)(=O)N2C[C@@H](O)COC[C@@H]3O[C@@H](CC(=O)NCc4ccc(Cl)c(Cl)c4)CC[C@H]32)cc1	.	.	17.5	.	15.3*
SMILES	PKA-R2B activ	CRFR2-BP antag	S100A4 inh HTS	PKA-R1A act	SIRT5 inh
O=[N+]([O-])c1ccc(S(=O)(=O)N/N=C/c2ccc3c(c2)OCO3)cc1	-1.1	13.0	1.3	3.8	0.8
Cc1ccc(S(=O)(=O)Nc2ccc3c(c2)C(=O)N([C@H](C)CO)C[C@@H](C)[C@H](CN(C)Cc2ccc(C(F)(F)F)cc2)OCCCC[C@H](C)O3)cc1	.	.	42.6	.	13.5
C[C@@H]1CN([C@H](C)CO)C(=O)Cc2cc(NS(=O)(=O)c3ccc(F)cc3)ccc2O[C@H]1CN(C)CC1CCCCC1	.	.	-1.3	.	23.2*
COc1ccc(/C=C2\SC(=S)N(C(C(=O)O)c3ccccc3)C2=O)c(OC)c1 (stereo not drawn)	-0.4	30.1	1.2	-6.8	12.2
C[C@@H]1CCCCO[C@@H](CN(C)S(=O)(=O)c2cccs2)[C@H](C)CN([C@H](C)CO)C(=O)c2cc(NC(=O)Nc3ccc(C(F)(F)F)cc3)ccc2O1	.	.	-23.7	.	13.5
COc1cccc(-c2ccc([C@H]3[C@@H](CO)N4CCCCN(Cc5cncnc5)C[C@H]34)cc2)c1	.	.	-5.9	.	1.3
CCOC(=O)n1c(=O)n(C)c2ccc(Cl)cc21	12.0	11.7	-2.0	-9.8	19.7*
Cc1cc(C(=O)COC(=O)c2ccccc2O)c(C)n1CC1CCCO1 (stereo not drawn)	-5.1	-0.7	2.5	-11.3	0.9
O=C(Nc1cc(F)ccc1F)N1CC(=O)N2[C@H](CO)[C@H](c3ccc(C#CC4CCCCC4)cc3)[C@H]2C1	.	.	3.4	.	8.4
Cc1ccc(S(=O)(=O)Nc2ccccc2C(=O)Nc2nc(-c3ccc(F)cc3)cs2)cc1	-5.2	77.4*	-2.4	-3.4	-4.3
CCOc1cc(C(=O)OCc2cccc(OC)c2OC)ccc1OCC(=O)N1CCOCC1	-9.7	3.7	-10.7	-13.0	15.8*
C[C@@H]1CN([C@@H](C)CO)C(=O)c2cccc(NC(=O)Nc3cccc4ccccc34)c2O[C@H]1CN(C)C(=O)Nc1ccccc1	.	.	105.3*	.	6.2
CCCC(C)C(=O)Nc1nc(C)c(-c2csc(Nc3ccccc3OC)n2)s1 (stereo not drawn)	-15.8	-14.2	-8.2	11.5	-2.6
CS(=O)(=O)Nc1ccc2c(c1)[C@@H]1C[C@@H](CC(=O)NCc3ccccc3F)O[C@H](CO)[C@@H]1O2	.	.	0.2	.	-2.4
CCN1/C(=C/C(C)=C/c2sc3ccccc3[n+]2CC)Sc2ccccc21	-2.8	-16.5	+	2.0	7.1
C[C@@H]1CN([C@@H](C)CO)C(=O)Cc2cc(NS(=O)(=O)c3ccc(Cl)cc3)ccc2O[C@@H]1CN(C)CC1CCCCC1	.	.	51.7	.	20.3*
COCCNC(=O)CN(CC1CCCO1)C(=O)CCC(=O)Nc1ccccn1 (stereo not drawn)	-2.8	57.1*	.	-5.2	.
Cc1cccc(NC(=S)Nc2ccccn2)c1	-10.3	-1.0	0.2	2.8	19.8*
Cn1nnnc1SCc1nnc(-c2ccccc2Br)o1	-7.8	-10.8	.	-8.0	.
O=C(Nc1ccc2cn[nH]c2c1)c1c(Cl)cccc1Cl	3.9	11.8	.	2.3	.
COC(=O)C1(Cc2cc(-c3ccc(OC)cc3OC)no2)CCN(C(=O)OC(C)(C)C)CC1	-8.4	24.1	-10.6	-0.7	33.8*
O=C(CCCc1ccccc1)N1CCN(c2ccc([N+](=O)[O-])cc2)CC1	-2.8	68.5*	.	-3.2	.

Compound activity deposited in PubChem by several laboratories.
